Active and inactive are the calls of the source. No cut-off for these calls is given here.
Key:
[1] = Stability of the compound in 0.1 M HCl at pH 1 assessed as compound remaining at 100 uM after 3 hrs by RP-HPLC analysis; assay type: physicochemical; conditions: read-out: Stability
[2] = Stability of the compound in phosphate buffer at pH 7.4 assessed as half life at 100 uM by RP-HPLC analysis; assay type: physicochemical
Outline: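 Compound held at 37 °C, final concentration 100 µM. Aliquots taken over time and analysed by RP-HPLC (C18; acetonitrile/water 55:45 with 0.1% TFA). Pseudo-first-order rate constants and half-lives obtained by fitting remaining ester versus time to one-phase exponential decay.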

[3] = Stability of the compound in human serum assessed as half life at 200 uM by RP-HPLC analysis; assay type: ADME, cell-free
Outline: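 Compound added from 10 mM acetonitrile stock to human serum preheated to 37 °C. Disappearance followed by RP-HPLC (C18; acetonitrile/water 55:45, 0.1% TFA). Half-life from pseudo-first-order fit.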

[4] = biological target: Prostaglandin G/H synthase 1 (Homo sapiens) (UniProt P23219); test: Inhibition of COX1 in human platelets assessed as inhibition of A23187-stimulated TXB2 production at 100 uM pre-incubated for 30 mins before addition of A23187 measured after 10 mins by EIA
Prostaglandin G/H synthase 1 (Homo sapiens), sequence (P23219 whole entry): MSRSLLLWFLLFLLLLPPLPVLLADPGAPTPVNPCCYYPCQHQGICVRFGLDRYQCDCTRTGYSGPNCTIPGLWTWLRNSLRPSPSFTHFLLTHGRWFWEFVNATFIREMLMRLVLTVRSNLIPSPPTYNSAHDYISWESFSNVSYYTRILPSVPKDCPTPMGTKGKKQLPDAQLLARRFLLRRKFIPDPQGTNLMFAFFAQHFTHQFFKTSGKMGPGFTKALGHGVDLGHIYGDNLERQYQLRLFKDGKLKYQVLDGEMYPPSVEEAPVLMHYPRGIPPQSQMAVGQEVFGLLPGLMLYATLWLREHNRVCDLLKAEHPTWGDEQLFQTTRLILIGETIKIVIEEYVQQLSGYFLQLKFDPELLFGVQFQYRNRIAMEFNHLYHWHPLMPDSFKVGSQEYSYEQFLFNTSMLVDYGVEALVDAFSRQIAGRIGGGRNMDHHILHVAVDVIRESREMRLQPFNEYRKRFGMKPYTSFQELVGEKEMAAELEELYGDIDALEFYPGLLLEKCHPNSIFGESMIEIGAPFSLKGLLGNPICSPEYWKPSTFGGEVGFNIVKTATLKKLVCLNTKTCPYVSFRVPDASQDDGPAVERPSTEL
Outline: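 Washed human platelets (10⁸ cells/mL) incubated 30 min at 37 °C with compound, diluted from 400-fold DMSO stocks. A23187 (2 µM) then added for 10 min at 37 °C, and reaction stopped with methanol. Supernatant TXB2 measured by EIA. % inhibition versus untreated control, after subtracting no-ionophore background.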

[5] = biological target: T1, Prostaglandin G/H synthase 2 (Homo sapiens) (UniProt P35354); test: Inhibition of COX2 in LPS-stimulated human monocytes assessed as inhibition of arachidonic acid-stimulated PGE2 production at 100 uM pre-incubated for 30 mins before addition of arachidonic acid measured after 15 mins by EIA; assay type: cell-based
T1 sequence (whole entry): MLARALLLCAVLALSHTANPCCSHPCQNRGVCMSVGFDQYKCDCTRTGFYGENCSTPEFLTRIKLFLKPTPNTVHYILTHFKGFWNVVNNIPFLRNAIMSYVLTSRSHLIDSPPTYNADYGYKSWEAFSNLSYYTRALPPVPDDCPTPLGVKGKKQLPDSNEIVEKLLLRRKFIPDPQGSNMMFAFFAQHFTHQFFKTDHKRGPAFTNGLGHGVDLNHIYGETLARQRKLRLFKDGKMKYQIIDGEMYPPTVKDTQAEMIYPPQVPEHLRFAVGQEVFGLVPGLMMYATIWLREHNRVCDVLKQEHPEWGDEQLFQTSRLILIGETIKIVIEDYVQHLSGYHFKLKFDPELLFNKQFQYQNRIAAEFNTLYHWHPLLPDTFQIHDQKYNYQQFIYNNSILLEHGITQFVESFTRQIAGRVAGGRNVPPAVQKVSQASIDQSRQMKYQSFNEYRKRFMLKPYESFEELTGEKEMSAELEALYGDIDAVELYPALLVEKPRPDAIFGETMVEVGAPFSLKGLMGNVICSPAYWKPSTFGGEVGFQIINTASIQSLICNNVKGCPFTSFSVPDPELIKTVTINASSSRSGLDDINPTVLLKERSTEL
Outline: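 Human monocytes (10⁶ cells/mL) induced with LPS for 18 h at 37 °C, 5% CO2, then resuspended in FCS-free RPMI-1640. Compound (from 200-fold DMSO stocks) added for 30 min, then arachidonic acid (100 µM) for 15 min. Supernatant PGE2 by EIA. % inhibition versus untreated control, minus no-arachidonate background.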

[6] = Antiaggregatory activity in human platelet rich plasma assessed as inhibition of collagen-induced platelet aggregation preincubated for 10 mins before collagen challenge measured after 10 mins by aggregometry; assay type: functional
Outline: (§1)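 PRP from citrated human blood (200g, 20 min). Compound preincubated 10 min, then submaximal collagen (0.8–1.5 µg/mL) added. Light transmission recorded at 37 °C under stirring (1000 rpm) for 10 min. Vehicle 0.5% DMSO. Result is % inhibition versus control. IC50 by nonlinear regression, otherwise % inhibition at 300 µM. At least five experiments.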

[7] = Antiaggregatory activity in human platelet rich plasma assessed as inhibition of collagen-induced platelet aggregation preincubated for 10 mins before collagen challenge measured after 10 mins by aggregometry in presence of 50 uM of sGC inhibitor ODQ; assay type: functional
Outline: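 Collagen-induced aggregation in human PRP run as in the standard assay, with the sGC inhibitor ODQ (50 µM) present. Compound preincubated 10 min before submaximal collagen (0.8–1.5 µg/mL). Light transmission followed 10 min at 37 °C. At least five experiments.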

Aorta [8] = test: Vasodilatory activity in Wistar rat thoracic aorta assessed as relaxation of L-phenylephrine-induced vasoconstriction; assay type: functional, tissue-based
Outline: (§2)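 Rat aortic strips equilibrated 120 min, then contracted with phenylephrine. At plateau, cumulative concentrations of vasodilator added. Tension recorded isometrically. Results given as EC50 ± SE. Where tested, ODQ was added to the bath 5 min before contraction.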

Aorta [9] = test: Vasodilatory activity in Wistar rat thoracic aorta assessed as relaxation of L-phenylephrine-induced vasoconstriction in presence of 1 uM sGC inhibitor ODQ; assay type: functional, tissue-based; outline: as §2
Rattus norvegicus [10] = test: Antiinflammatory activity in Wistar rat assessed as inhibition of carrageenan-induced paw edema at dose equimolar to 120 mg/kg aspirin, administered intragastrically immediately after carrageenan challenge measured after 3 hrs by water plethysmometer relative to control; assay type: functional; conditions: po, route intragastric
Outline: (§3)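 Male Wistar rats (180–200 g). Edema induced by intraplantar 0.1 mL of 1% carrageenan in 1% CMC into the right hindpaw. Compounds given intragastrically in 1% CMC (10 mL/kg) immediately afterwards. Aspirin at 120 mg/kg, others equimolar. Paw volume by water plethysmometer before and at 3 h. Reported as % inhibition versus vehicle (=100). Groups of 6–8, mean ± SEM, Dunnett's test.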

Rattus norvegicus [11] = test: Ulcerogenicity in Wistar rat assessed as damage in gastric mucosa-lesion index at dose equimolar to 120 mg/kg aspirin, administered intragastrically after 3 hrs by stereomicroscopy; assay type: toxicity, organism-based; design: dose 120 mg/kg, route intragastric; conditions: in vivo, po
Outline: (§4)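 Male Wistar rats (180–200 g), fasted 24 h with water available. Groups of 8–10 given aspirin 120 mg/kg intragastrically, or equimolar doses, in 1% CMC. Killed 3 h later. Glandular mucosa examined under stereomicroscope. Each hemorrhagic lesion scored by greatest length and summed as lesion index. Mean ± SEM, ANOVA with Newman–Keuls test.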

Thromboxane A2 receptor = biological target: T2, Thromboxane A2 receptor (Homo sapiens, UniProt P21731); test: Antagonist activity at thromboxane receptor in human blood assessed as inhibition of U-46619-induced effect; assay type: functional
T2 sequence (P21731 whole entry): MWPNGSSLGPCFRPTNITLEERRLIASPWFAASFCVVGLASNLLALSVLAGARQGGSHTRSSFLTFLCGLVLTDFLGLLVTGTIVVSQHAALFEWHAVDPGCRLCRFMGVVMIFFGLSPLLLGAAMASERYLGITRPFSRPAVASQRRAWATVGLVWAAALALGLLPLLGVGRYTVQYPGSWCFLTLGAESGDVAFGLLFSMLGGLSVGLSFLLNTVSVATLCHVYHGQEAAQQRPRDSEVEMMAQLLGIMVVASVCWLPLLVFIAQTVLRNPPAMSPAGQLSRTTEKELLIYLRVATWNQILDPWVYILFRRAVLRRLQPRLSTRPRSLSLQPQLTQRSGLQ
Outline: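 Citrated human blood pretreated with 1 mM acetylsalicylic acid; PRP made by 200g spin for 20 min. PRP incubated with compound or vehicle (0.5% DMSO), then challenged with U-46619 (0.5–2.5 µM). Aggregation recorded as light transmission at 37 °C with stirring. At least four experiments per compound.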

[12] = Antiaggregatory activity in human platelet rich plasma assessed as inhibition of collagen-induced platelet aggregation at 300 uM preincubated for 10 mins before collagen challenge measured after 10 mins by aggregometry; assay type: functional; outline: as §1
Rattus norvegicus [13] = test: Antiinflammatory activity in Wistar rat assessed as inhibition of carrageenan-induced paw edema at 120 mg/kg, administered intragastrically immediately after carrageenan challenge measured after 3 hrs by water plethysmometer relative to control; assay type: functional; conditions: po, route intragastric; outline: as §3
[14] = Stability of the compound in phosphate buffer at pH 7.4 assessed as compound remaining at 100 uM after 3 hrs by RP-HPLC analysis; assay type: physicochemical; conditions: read-out: Stability
Outline: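 Each compound was incubated in pH 7.4 aqueous buffer at a final 100 µM and held at 37 ± 0.5 °C. Aliquots taken at timed intervals were run on RP-HPLC (C18; acetonitrile/water 55:45 with 0.1% TFA; 1.2 mL/min), calibrated linearly over 1–200 µM. Remaining ester versus time was fitted to one-phase exponential decay.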

Rattus norvegicus [15] = test: Ulcerogenicity in Wistar rat assessed as damage in gastric mucosa-lesion index at 120 mg/kg, administered intragastrically after 3 hrs by stereomicroscopy; assay type: toxicity, organism-based; design: dose 120 mg/kg, route intragastric; conditions: in vivo, po; outline: as §4

Row | Compound | remaining at 3 h, 100 µM [1] [%] | half-life at 100 µM [2] [min] | half-life at 200 µM [3] [min] | inhibition [4] | inhibition [5] | IC50 [6] [µM] | IC50 [7] [µM] | Activity (Aorta [8]) | EC50 (Aorta [8]) [µM] | EC50 (Aorta [9]) [µM] | inhibition in vivo (Rattus norvegicus [10]) [%] | UI (Rattus norvegicus [11]) [mm] | IC50 (Thromboxane A2 receptor) [µM] | inhibition at 300 µM [12] [%] | inhibition in vivo at 120 mg/kg (Rattus norvegicus [10]; dose 120 mg/kg) [%] | inhibition in vivo at 120 mg/kg (Rattus norvegicus [13]) [%] | remaining at 3 h, 100 µM [14] [%] | UI (Rattus norvegicus [15]) [mm]
1 | N#Cc1c(CSCC(=O)Oc2ccccc2C(=O)O)no[n+]1[O-] | 96 | 33 | 13 | inactive | inactive | 7.3 | 88 | Dose-dependent effect | 0.04 | 2.4 | 54.9 | 1.2 | – | – | – | – | – | –
2 | NC(=O)c1c(CSCC(=O)Oc2ccccc2C(=O)O)no[n+]1[O-] | 97 | 45 | 27 | inactive | inactive | 66 | 59 | Dose-dependent effect | 23 | – | 39.4 | – | 38 | – | – | – | – | –
3 | O=C(CCOc1no[n+]([O-])c1-c1ccccc1)Oc1ccccc1C(=O)O | 98 | 288 | 35 | inactive | inactive | – | – | Dose-dependent effect | 11 | – | 37.6 | 0.3 | – | 17 | – | – | – | –
4 | O=C(CCOc1no[n+]([O-])c1S(=O)(=O)c1ccccc1)Oc1ccccc1C(=O)O | 96 | 360 | 30 | inactive | inactive | 7.8 | 152 | Dose-dependent effect | 0.014 | 0.97 | 49.6 | 0.4 | – | – | – | – | – | –
5 | N#Cc1nonc1CSCC(=O)Oc1ccccc1C(=O)O | 96 | 38 | 14 | inactive | inactive | – | – | – | – | – | 38.9 | 0.2 | – | 36 | – | – | – | –
6 | O=C(O)c1ccccc1O [SALICYLIC ACID] | – | – | – | – | – | – | – | – | – | – | – | 1.1 | – | – | 36.8 | – | – | –
7 | CC(=O)Oc1ccccc1C(=O)O [ASPIRIN] | 90 | – | 63 | – | – | 54 | – | – | – | – | – | – | – | – | – | 43 | 90 | 50
8 | O=C(CCOc1nonc1-c1ccccc1)Oc1ccccc1C(=O)O | 98 | 318 | 40 | inactive | inactive | – | – | – | – | – | 38.6 | 1.2 | – | 12 | – | – | – | –
9 | O=C(CCOc1nonc1S(=O)(=O)c1ccccc1)Oc1ccccc1C(=O)O | 97 | 370 | 35 | inactive | inactive | – | – | – | – | – | 38.8 | 0.3 | – | 2.6 | – | – | – | –
10 | NC(=O)c1nonc1CSCC(=O)Oc1ccccc1C(=O)O | 97 | 50 | 27 | inactive | inactive | 144 | – | – | – | – | 39.6 | 0.3 | 39 | – | – | – | – | –
